High-throughput results from PubChem.
The list is not random: actives were taken first. Their share in the collection is about 4.3%.
STAT1 inh – inhibitors of IFN-gamma induced STAT1 signaling; AID 920; 200,000 compounds, 0.35% hits; NIH 3T3 STAT1-luciferase reporter, luminescence; inhibition, % at 5.5 µM;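 active means inhibition above a set limit, the mean inhibition across all tested compounds plus 3 SD, cut at about 34% in these data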
STAT3 act – STAT3 signaling activation; U3A cells, IL-6 STAT3-luciferase reporter, luminescence; 100% = signal with IL-6 EC80 alone; activation (% of control), % at 5.6 µM; 190,000 compounds, 0.91% hits;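 active means activation above the screen-wide mean of compound activation plus 3 SD, cut at about 130% in these data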
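Material: STAT3-luciferase reporter U3A cells; Probe or stimulus: IL-6 (33 ng/mL); Incubation: compound pre-incubation 1 h before IL-6, then 6 h stimulation at 37 °C; Technique: luminescence from STAT3-driven luciferase reporter; Evaluation: % activation versus median of IL-6-stimulated wells; Controls: IL-6-only high control.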
STAT3 inh-1 – STAT3 signaling inhibition; inhibition, % at 5.5 µM; AID 862; 190,000 compounds, 0.89% hits; U3A cells, IL-6 STAT3-luciferase reporter, luminescence; host cell line lacks STAT1;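 active means inhibition above the mean inhibition across all screened compounds plus 3 SD, cut at about 44% in these data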
STAT1 act – STAT1 signaling activation. NIH 3T3 STAT1-luciferase reporter, IFN-gamma, luminescence; 100% = IFN-gamma alone, no compound. activation (% of control), % at 5.5 µM. 200,000 compounds, 2.6% hits. AID 932;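 active means activation above the screen-wide mean activation plus 3 SD, cut at about 130% in these data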
STAT3 inh-2 – confirmation of STAT3 signaling inhibitors; U3A cells, IL-6 STAT3 luciferase reporter, luminescence; cell line lacks STAT1; 1,200 compounds, 45% hits; inhibition, % at 5.7 µM; AID 1265; shares compounds with STAT3 inh-1;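 active means inhibition above the hit cutoff computed for the primary STAT3 screen, cut at about 44% in these data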
NFkB inh 2 – counter-screen for STAT3 inhibitors: NF-kappaB inhibition. shares compounds with STAT3 inh-1. HEK293T NF-kB luciferase reporter, TNF-alpha induced. inhibition, % at 5.7 µM. 1,200 compounds, 36% hits. AID 1308;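 active means inhibition above the mean of solvent-only control wells plus 3 SD, cutoff set per campaign, cut at about 13% in these data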
STAT1 inh STAT3c – STAT1 inhibition in STAT3 inhibitor counter-screen. shares compounds with STAT3 inh-1. NIH 3T3 STAT1-luciferase reporter, IFN-gamma induced, luminescence. inhibition, % at 5.7 µM. 1,200 compounds, 27% hits. AID 1317;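 active means inhibition above the mean plus 3 SD of solvent-only control wells, limit set per screening run, cut at about 16% in these data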
Large screens that a line does not name were inactive (follow-up assays come after a bar, where shown); ! = repeats disagree.

Cc1ccoc1C(=O)Nc1ccc(CC(=O)O)cc1	STAT3 inh-1 57 | STAT3 inh-2 51 | NFkB inh 2 27 | STAT1 inh STAT3c inactive
O=c1c2ccccc2c(C=Nc2cccc(S(=O)(=O)NCc3ccco3)c2)c(O)n1-c1ccc(Cl)cn1	none
CN(C)S(=O)(=O)Oc1cccc(C(=O)Nc2ccccc2Cl)c1	none
CCCc1noc2c1/C(=N\O)CC(c1ccccc1)C2 (stereo unspecified)	none
COc1cccc2c1OC[C@@H](CO)[C@H]2N(C)C(=O)Nc1ccc(Cl)cc1Cl	STAT3 inh-1 44 | STAT3 inh-2 inactive | NFkB inh 2 inactive | STAT1 inh STAT3c 17
O=C(NC1=NC2CCCCC2N1)c1ccccc1 (stereo unspecified)	STAT3 inh-1 49 | STAT3 inh-2 inactive | NFkB inh 2 inactive | STAT1 inh STAT3c inactive
CCOCCCNS(=O)(=O)c1ccc(Br)cc1	none
O=C(CC(=O)NC1CCCCC1)N/N=C/c1ccccc1F	none
O=C(Nc1ccccc1C(=O)NC(Cc1ccccc1)C(=O)NC1CCCCC1)c1ccccc1 (stereo unspecified)	none
Cc1ccc2cc(C#N)c(NCCNC(=O)C3CC3)nc2c1C	STAT3 inh-1 56 | STAT3 inh-2 inactive | NFkB inh 2 inactive | STAT1 inh STAT3c inactive
CC(NC(=S)NCc1ccccc1)C12CC3CC(CC(C3)C1)C2 (stereo unspecified)	none
CC[n+]1c(C=C2C=C(C)OC(C)=C2)sc2ccccc21	STAT3 inh-1 84 | STAT3 inh-2 85 | NFkB inh 2 27 | STAT1 inh STAT3c inactive
CSc1ccc(C(=O)C2CCCN(C(=O)Cc3nonc3C)C2)cc1 (stereo unspecified)	none
O=S(=O)(c1ccc2ccccc2c1)N1CCN(C(=S)Nc2ccc(F)c(Cl)c2)CC1	none
COC(=O)c1ccc(-c2nc3cc(N)ccc3o2)cc1	STAT3 inh-1 59 | STAT3 inh-2 inactive | NFkB inh 2 inactive | STAT1 inh STAT3c inactive
COc1ccc(NC(=O)c2cccnc2SC)cc1S(=O)(=O)N1CCCCC1	none
O=C1CCCN1c1ccc(S(=O)(=O)N2CCC(c3ccccc3)CC2)cc1	STAT3 inh-1 69 | STAT3 inh-2 56 | NFkB inh 2 inactive | STAT1 inh STAT3c inactive
Cc1ccc2nc(-c3ccc(NC(=O)C4CCCO4)cc3)[nH]c2c1 (stereo unspecified)	STAT3 inh-1 72 | STAT3 inh-2 inactive | NFkB inh 2 inactive | STAT1 inh STAT3c inactive
O=C(C1CCN(S(=O)(=O)c2cccc3cccnc23)CC1)N1CCN(c2ccc(Cl)cc2)CC1	STAT3 inh-1 47 | STAT3 inh-2 inactive | NFkB inh 2 14 | STAT1 inh STAT3c 24
CCCCOC(=O)c1ccc(NC(=O)COC(=O)CSc2nc(C)cc(C)n2)cc1	none
COC(=O)C(C(C)=O)C1=C/C(=N\S(=O)(=O)c2ccc(C)cc2)c2ccccc2C1=O (stereo unspecified)	none
Cc1cccc(-c2nsc(SCC(=O)Nc3nccs3)n2)c1	none
CSC1=NCCN1CCOc1ccccc1	none
N#Cc1nc(N2CCCC2)nc(N2CCCC2)n1	STAT3 inh-1 56 | STAT3 inh-2 56 | NFkB inh 2 28 | STAT1 inh STAT3c inactive
CCCOC(=O)c1ccc(OCC(O)Cn2c(C)nc3ccccc32)cc1 (stereo unspecified)	STAT3 inh-1 61 | STAT3 inh-2 63 | NFkB inh 2 20 | STAT1 inh STAT3c 23
CCN(CC(=O)Nc1ccc(C(C)=O)cc1)CC(=O)Nc1cccc(OC)c1	none
Cc1cc(C)c2nc(NC(=O)c3ccc(OCC4CCCO4)cc3)sc2c1 (stereo unspecified)	STAT3 inh-1 47 | STAT3 inh-2 inactive | NFkB inh 2 inactive | STAT1 inh STAT3c inactive
CC1CCC(C(C)C)C(OC(=O)Cn2c(-c3ccccc3)[n+](C)c3ccccc32)C1 (stereo unspecified)	STAT3 inh-1 53! | STAT3 inh-2 inactive | NFkB inh 2 inactive | STAT1 inh STAT3c 22
Cc1ccc(-n2c(SCC(=O)N3CCCc4ccccc43)nnc2-c2cccnc2)c(C)c1	none
CCC(CC(C)(C)O)C(=O)NNC(=S)Nc1ccccc1 (stereo unspecified)	none
CNc1ccccc1C(C)(C)c1cc(-c2ccc(F)cc2)no1	STAT3 inh-1 46 | STAT3 inh-2 51 | NFkB inh 2 inactive | STAT1 inh STAT3c inactive
FC(F)(F)c1ccc(Oc2ccc3cc(Br)ccc3c2)nc1	none
Cc1ccc(OCCN2CCN(C(=O)CCC(=O)Nc3nnc(C(C)C)s3)CC2)cc1	STAT3 inh-1 50 | STAT3 inh-2 inactive | NFkB inh 2 inactive | STAT1 inh STAT3c inactive
CCCCCOc1ccc(Br)cc1CSC(=N)N	STAT3 inh-1 49 | STAT3 inh-2 63 | NFkB inh 2 23 | STAT1 inh STAT3c 21
Cc1cc(NC(=O)c2cccc(COc3ccc(Br)cc3)c2)no1	STAT3 inh-1 49 | STAT3 inh-2 inactive | NFkB inh 2 41 | STAT1 inh STAT3c inactive
O=c1[nH]cnc2sc(-c3ccccc3)cc12	none
CC(C)(C)c1nnc2cccc(Cl)n12	none
CC(C)(C)c1ccc(C(=O)Nc2cccc3c(=O)[nH][nH]c(=O)c23)cc1	STAT3 inh-1 67 | STAT3 inh-2 inactive | NFkB inh 2 inactive | STAT1 inh STAT3c inactive
Cc1ccc(C)[n+](CC(=O)c2ccc(-c3ccccc3)cc2)c1	none
Cc1nc2ccccc2n1CC(O)COCC1CC=CCC1 (stereo unspecified)	STAT3 inh-1 44 | STAT3 inh-2 inactive | NFkB inh 2 inactive | STAT1 inh STAT3c inactive
COc1ccccc1OC(C)C(=O)Nc1nc(-c2ccc(S(=O)(=O)N3CCOCC3)cc2)cs1 (stereo unspecified)	none
CCOC(=O)CC(NS(=O)(=O)c1ccc(OC)c(C)c1)c1cccc([N+](=O)[O-])c1 (stereo unspecified)	none
Cc1c(C(=O)NCC2CCCO2)oc2ccc(S(=O)(=O)N3CCCC3)cc12 (stereo unspecified)	none
CCCCc1ccc(Nc2ncnc3nc[nH]c23)cc1	STAT3 inh-1 52 | STAT3 inh-2 inactive | NFkB inh 2 inactive | STAT1 inh STAT3c inactive
CCOc1ccc(-n2cc(-c3ccc(OC)c(OC)c3)[nH]c2=S)cc1	none
COc1ccc2nc3c(cc2c1)c(NC(=O)c1cccs1)nn3CC(C)C	STAT3 inh-1 59 | STAT3 inh-2 54 | NFkB inh 2 inactive | STAT1 inh STAT3c inactive
Clc1ccc(CCNc2ncnc3nc[nH]c23)cc1	STAT3 inh-1 52 | STAT3 inh-2 inactive | NFkB inh 2 inactive | STAT1 inh STAT3c inactive
O=C(Nc1ccc(-c2nc3cccnc3s2)cc1)C1CCCO1 (stereo unspecified)	STAT3 inh-1 84 | STAT3 inh-2 66 | NFkB inh 2 16 | STAT1 inh STAT3c inactive
O=C(CSc1nnc(-c2cccnc2)s1)Nc1ccnc2ccccc12	STAT3 inh-1 72 | STAT3 inh-2 82 | NFkB inh 2 22 | STAT1 inh STAT3c 18
CCOC(=O)c1c(C)[nH]c(/C(C)=N/O)c1C	none
N/C(=N\OC(=O)c1ccc(Cl)cc1Cl)c1ccccc1	none
O=C(CCCC(=O)OCC(F)(F)C(F)F)Nc1ccccc1F	none
